The record followed here is ChEMBL document CHEMBL1687930 (J Med Chem, 2011).

In experiment [1] the target is T1, Kinesin-like protein KIF11 (Homo sapiens, UniProt P52732).
T1 sequence (P52732 whole entry): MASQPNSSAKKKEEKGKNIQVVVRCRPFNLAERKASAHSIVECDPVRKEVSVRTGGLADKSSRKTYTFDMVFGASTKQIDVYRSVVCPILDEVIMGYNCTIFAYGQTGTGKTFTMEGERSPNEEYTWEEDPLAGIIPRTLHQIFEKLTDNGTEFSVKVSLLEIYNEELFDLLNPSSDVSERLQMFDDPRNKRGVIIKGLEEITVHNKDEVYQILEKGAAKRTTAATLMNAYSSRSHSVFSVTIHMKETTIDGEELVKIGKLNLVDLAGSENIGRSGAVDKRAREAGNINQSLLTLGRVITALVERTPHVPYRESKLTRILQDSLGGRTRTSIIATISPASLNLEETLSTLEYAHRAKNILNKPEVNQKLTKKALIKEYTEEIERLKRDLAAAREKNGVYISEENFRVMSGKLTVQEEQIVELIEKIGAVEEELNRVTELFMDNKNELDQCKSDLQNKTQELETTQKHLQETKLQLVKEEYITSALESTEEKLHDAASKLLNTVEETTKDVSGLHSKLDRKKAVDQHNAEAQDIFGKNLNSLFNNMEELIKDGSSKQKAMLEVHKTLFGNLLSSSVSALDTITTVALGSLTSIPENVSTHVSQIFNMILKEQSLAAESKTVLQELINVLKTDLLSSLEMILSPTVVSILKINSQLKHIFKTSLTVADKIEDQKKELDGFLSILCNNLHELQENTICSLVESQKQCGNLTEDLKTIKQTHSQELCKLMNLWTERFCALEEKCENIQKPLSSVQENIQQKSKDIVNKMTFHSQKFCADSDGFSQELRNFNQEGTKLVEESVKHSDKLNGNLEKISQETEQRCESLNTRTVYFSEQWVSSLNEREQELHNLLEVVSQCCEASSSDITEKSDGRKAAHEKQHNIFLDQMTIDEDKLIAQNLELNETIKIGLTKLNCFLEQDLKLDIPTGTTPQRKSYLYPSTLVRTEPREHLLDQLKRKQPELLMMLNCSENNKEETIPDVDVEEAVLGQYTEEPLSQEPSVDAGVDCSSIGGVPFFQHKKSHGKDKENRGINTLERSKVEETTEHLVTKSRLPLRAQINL
Put plainly: Inhibition of untagged human Eg5 basal ATPase activity. The note with it: read-out: Ki(app).

The test system of experiment [2] is LLC-PK1. Put plainly: Ratio of GI50 for pig L-MDR1 cells overexpressing human P-glycoprotein to GI50 for pig LLC-PK1 cells. Type of experiment: functional, Sus scrofa. In a few lines: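 MDR ratio is the GI50 in L-MDR1 cells (Pgp-overexpressing) divided by the GI50 in parental LLC-PK1 cells. Each GI50 came from growth inhibition run at least in triplicate, with 8 wells per concentration, fitted by a four-parameter sigmoidal model.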

Experiment [3] is described as follows: Growth inhibition of pig L-MDR1 cells overexpressing human P-glycoprotein. The note with it: Sus scrofa. Type of experiment: functional. In short, it runs like this: (§1)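 Parental lines (MDCKII, LLC-PK1) and matched Pgp-overexpressing lines (MDCKII-MDR1, about 500-fold Pgp; L-MDR1, about 25000-fold Pgp) were tested with and without the Pgp inhibitor LY335979. Each experiment was run at least in triplicate, with 8 wells per concentration. GI50 came from a nonlinear four-parameter sigmoidal concentration-response fit.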

Experiment [4] in a line: Growth inhibition of dog MDCK2 cells. Type of experiment: functional. The note with it: Canis lupus familiaris, MDCK-II. In a few lines:
as §1

The test system of experiment [5] is LLC-PK1. Put plainly: Growth inhibition of pig LLC-PK1 cells. Type of experiment: functional. The settings on record: Sus scrofa. In short, it runs like this: as §1
A further experiment relates to MDCK-II. Nature of the experiment: Ratio of GI50 for dog MDCK2-MDR1 cells overexpressing human P-glycoprotein to GI50 for dog MDCK2 cells. Type of experiment: functional, Canis lupus familiaris.
Experiment [6] in a line: Growth inhibition of dog MDCK2-MDR1 cells overexpressing human P-glycoprotein in presence of P-glycoprotein inhibitor LY335979. Type of experiment: functional. The note with it: Canis lupus familiaris, MDCK-II. In short, it runs like this: as §1
The nature of experiment [7]: Growth inhibition of pig L-MDR1 cells overexpressing human P-glycoprotein in presence of P-glycoprotein inhibitor LY335979. The note with it: Sus scrofa. Type of experiment: functional. In a few lines: as §1
The nature of experiment [8]: Growth inhibition of dog MDCK2-MDR1 cells overexpressing human P-glycoprotein. Type of experiment: functional. The settings on record: Canis lupus familiaris, MDCK-II. In short, it runs like this: as §1
Experiment [9] can be described thus: Growth inhibition of dog MDCK2 cells in presence of P-glycoprotein inhibitor LY335979. Type of experiment: functional. The note with it: Canis lupus familiaris, MDCK-II. In a few lines: as §1
Experiment [10] has as its system LLC-PK1. Put plainly: Growth inhibition of pig LLC-PK1 cells in presence of P-glycoprotein inhibitor LY335979. Type of experiment: functional. The settings on record: Sus scrofa. In a few lines: as §1
For experiment [11], the target named is T1, Kinesin-like protein KIF11. Nature of the experiment: Inhibition of untagged human Eg5 microtubule-stimulated ATPase activity.

For the molecule `CSc1ccc(C(SC[C@H](N)C(=O)O)(c2ccccc2)c2ccccc2)cc1`, the Ki in [1] was under 50 nM. The RatioGI50 is 35.1 in the experiment on LLC-PK1 [2] and 3.7 in the experiment on MDCK-II. In addition, the GI50 (in general, the concentration giving 50% growth inhibition) was 11800 nM in experiment [3]; 110 nM in [4]; 340 nM with LLC-PK1 [5]; 210 nM in experiment [6]; 670 nM in experiment [7]; 410 nM in experiment [8]. Further, the GI50 in experiment [9] was 110 nM; in the experiment with LLC-PK1 [10], 300 nM. Half-maximal inhibition in experiment [11] (IC50) required 21.8 nM.
On to `CC(C)c1ccc(C(SC[C@H](N)C(=O)O)(c2ccccc2)c2ccccc2)cc1`, for which the Ki in experiment [1] is under 50 nM. Further, the values for the RatioGI50 in the experiment with LLC-PK1 [2] and with MDCK-II were 34.8 and 3.5, respectively. Further, the GI50 in experiment [3] was determined as 36700 nM; in experiment [4], 780 nM; in the experiment with LLC-PK1 [5] it was 1050 nM; in experiment [6], 880 nM; in [7], 1050 nM; in experiment [8], 2750 nM. Moreover, the GI50 came to 840 nM in [9] and 1510 nM in the experiment on LLC-PK1 [10]. For the same molecule, the IC50 – broadly, the concentration at which inhibition is half-maximal – in experiment [11] turned out to be 144 nM.
Turning to `CCc1ccc(C(SC[C@H](N)C(=O)O)(c2ccccc2)c2ccccc2)cc1`, the Ki in [1] is under 50 nM. Also, the RatioGI50 in the experiment with LLC-PK1 [2] is 31.8; in the experiment with MDCK-II, 2.4. Besides, the GI50 is 10800 nM in experiment [3]; 230 nM in [4]; 340 nM with LLC-PK1 [5]; 170 nM in experiment [6]; 160 nM in experiment [7]; 560 nM in [8]. For the same molecule, the GI50 in experiment [9] came to 290 nM; in the experiment on LLC-PK1 [10], 300 nM. In addition, in [11], the IC50 was found to be 55.4 nM.
With `N[C@@H](CSC(c1ccccc1)(c1ccccc1)c1ccc(Br)cc1)C(=O)O`, the Ki in experiment [1] is under 50 nM. Also, the RatioGI50 in the experiment with LLC-PK1 [2] stood at 2.1; in the experiment on MDCK-II, 2.7. In addition, the GI50 in experiment [3] is 6780 nM; in experiment [4], 250 nM; in the experiment with LLC-PK1 [5] it was 3200 nM; in experiment [6] it was 210 nM; in experiment [7], 2350 nM; in experiment [8], 670 nM. Besides, the GI50 in experiment [9] was 250 nM; with LLC-PK1 [10] it was 2120 nM. The IC50 in [11] is 26.8 nM.
As for `N[C@@H](CSC(c1ccccc1)(c1ccccc1)c1ccc(C(F)(F)F)cc1)C(=O)O`, the Ki in experiment [1] was under 50 nM. The RatioGI50 in the experiment with LLC-PK1 [2] worked out at 8; in the experiment on MDCK-II, 2.1. Further, the GI50 in [3] came to 8020 nM; in experiment [4] it was 320 nM; in the experiment on LLC-PK1 [5], 1000 nM; in experiment [6], 270 nM; in experiment [7], 1020 nM; in experiment [8], 670 nM. Also, the 50% growth inhibitory concentration (GI50) was 330 nM in experiment [9] and 510 nM with LLC-PK1 [10]. In [11], this molecule yielded an IC50 of 116 nM.
Consider `N[C@@H](CSC(c1ccccc1)(c1ccccc1)c1ccc(I)cc1)C(=O)O`, for which the Ki in experiment [1] is under 50 nM. Besides, the RatioGI50 came out at 27.6 with LLC-PK1 [2] and 3.4 with MDCK-II. In addition, the GI50 came to 9170 nM in [3]; 100 nM in experiment [4]; 330 nM in the experiment with LLC-PK1 [5]; 180 nM in experiment [6]; 610 nM in [7]; 330 nM in experiment [8]. The GI50 in experiment [9] worked out at 110 nM; in the experiment with LLC-PK1 [10] it was 440 nM. Besides, in experiment [11], the IC50 was determined as 19.3 nM.
As for `N[C@@H](CSC(c1ccccc1)(c1ccccc1)c1ccc2ccccc2c1)C(=O)O`, in experiment [1], the Ki was under 50 nM. The values for the RatioGI50 in the experiment on LLC-PK1 [2] and in the experiment on MDCK-II were 38.6 and 3.1, respectively. The GI50 in experiment [3] is 6180 nM; in [4] it was 60 nM; with LLC-PK1 [5], 160 nM; in [6], 50 nM; in experiment [7] it was 290 nM; in experiment [8], 190 nM. In addition, the figures for the GI50 (in experiment [9]; in the experiment on LLC-PK1 [10]) were 70 nM and 180 nM, respectively. Further, in [11], the IC50 worked out at 16.3 nM.
